Measured values as given in ChEMBL document CHEMBL1157296, “Cytotoxic and antimicrobial benzophenones from the leaves of Tovomita longifolia” (2006).
≈ marks a conversion by molar mass, not a printed value. Calls of active or inactive are those of the source. The rule behind the calls is not given here.

What was measured:
Format in all cases: functional
[1] = test system: Salmonella enterica subsp. enterica serovar Gallinarum; experiment: Antimicrobial activity against Salmonella gallinarum ATCC 9184
[2] = test system: Mycolicibacterium smegmatis; experiment: Antimicrobial activity against Mycobacterium smegmatis ATCC 607
[3] = test system: Escherichia coli; experiment: Antimicrobial activity against Escherichia coli ATCC 9637
[4] = test system: Staphylococcus aureus; experiment: Antimicrobial activity against Staphylococcus aureus ATCC 6538
[5] = test system: Klebsiella pneumoniae; experiment: Antimicrobial activity against Klebsiella pneumoniae ATCC 10031
[6] = test system: Pseudomonas aeruginosa; experiment: Antimicrobial activity against Pseudomonas aeruginosa ATCC 27853
[7] = test system: Candida albicans; experiment: Antimicrobial activity against Candida albicans ATCC 10231
[8] = test system: NCI-H460; experiment: Cytotoxicity against human H460 cells
Procedure, shortened: (§1)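 Human cancer cell lines of breast (MCF-7), CNS (SF-268) and lung (H-460) origin were tested by the Monks et al. method. All three lines were used throughout to monitor fractions and isolated compounds.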

[9] = test system: SF-268; experiment: Cytotoxicity against human SF268 cells; procedure, shortened: as §1
[10] = test system: MCF7; experiment: Cytotoxicity against human MCF7 cells; procedure, shortened: as §1

C[C@@H]1[C@H](O)[C@@H](C)/C=C/C=C/C=C/C=C/C=C/C=C/C=C/[C@H](O[C@@H]2O[C@H](C)[C@@H](O)[C@H](N)[C@@H]2O)C[C@@H]2O[C@](O)(C[C@@H](O)C[C@@H](O)[C@H](O)CC[C@@H](O)C[C@@H](O)CC(=O)O[C@H]1C)C[C@H](O)[C@H]2C(=O)O
Activity [1]: inactive | Activity [2]: inactive | Activity [3]: inactive | Activity [4]: inactive | Activity [5]: inactive | Activity [6]: inactive

CN[C@@H]1[C@H](O[C@H]2[C@H](O[C@H]3[C@H](O)[C@@H](O)[C@H](N=C(N)N)[C@@H](O)[C@@H]3N=C(N)N)O[C@@H](C)[C@]2(O)C=O)O[C@@H](CO)[C@H](O)[C@H]1O.CN[C@@H]1[C@H](O[C@H]2[C@H](O[C@H]3[C@H](O)[C@@H](O)[C@H](N=C(N)N)[C@@H](O)[C@@H]3N=C(N)N)O[C@@H](C)[C@]2(O)C=O)O[C@@H](CO)[C@H](O)[C@H]1O.O=S(=O)(O)O.O=S(=O)(O)O.O=S(=O)(O)O [STREPTOMYCIN SULFATE]
MIC [1]: 3.12 µg/mL | Activity [7]: inactive | MIC [2]: 12.5 µg/mL | MIC [3]: 6.25 µg/mL | MIC [4]: 12.5 µg/mL | MIC [5]: 3.12 µg/mL | MIC [6]: 1.56 µg/mL

C=C(CCC=C(C)C)[C@H](O)Cc1c(O)cc(O)c(C(=O)c2ccccc2)c1O
GI50 [8]: 7.8 µg/mL (≈ 20.4 µM) | GI50 [9]: 6.5 µg/mL (≈ 17 µM) | GI50 [10]: 6.7 µg/mL (≈ 17.5 µM)

CC(C)=CCC/C(C)=C/Cc1c(O)cc(O)c(C(=O)c2ccccc2)c1O
Activity [1]: inactive | Activity [7]: inactive | MIC [2]: 50 µg/mL (≈ 136 µM) | Activity [8]: inactive | Activity [3]: inactive | Activity [4]: inactive | Activity [5]: inactive | Activity [6]: inactive | Activity [9]: inactive | Activity [10]: inactive

CC1(C)CCC[C@]2(C)Oc3c(c(O)cc(O)c3C(=O)c3ccccc3)C[C@@H]12
MIC [1]: 12.5 µg/mL (≈ 34.1 µM) | Activity [7]: inactive | MIC [2]: 6.25 µg/mL (≈ 17.1 µM) | GI50 [8]: 2.1 µg/mL (≈ 5.73 µM) | Activity [3]: inactive | MIC [4]: 12.5 µg/mL (≈ 34.1 µM) | MIC [5]: 6.25 µg/mL (≈ 17.1 µM) | MIC [6]: 12.5 µg/mL (≈ 34.1 µM) | GI50 [9]: 1.7 µg/mL (≈ 4.64 µM) | GI50 [10]: 1.8 µg/mL (≈ 4.91 µM)

C=C(C)[C@H](O)CC/C(C)=C/Cc1c(O)cc(O)c(C(=O)c2ccccc2)c1O
Activity [8]: inactive | Activity [9]: inactive | Activity [10]: inactive

COc1cccc2c1C(=O)c1c(O)c3c(c(O)c1C2=O)C[C@@](O)(C(=O)CO)C[C@@H]3O[C@H]1C[C@H](N)[C@H](O)[C@H](C)O1 [DOXORUBICIN]
GI50 [8]: 0.42 µg/mL (≈ 0.773 µM) | GI50 [9]: 0.5 µg/mL (≈ 0.92 µM) | GI50 [10]: 0.38 µg/mL (≈ 0.699 µM)

CC(C)=CCC[C@]1(C)Oc2c(c(O)cc(O)c2C(=O)c2ccccc2)C[C@@H]1O
Activity [1]: inactive | Activity [7]: inactive | MIC [2]: 25 µg/mL (≈ 65.4 µM) | GI50 [8]: 6.5 µg/mL (≈ 17 µM) | Activity [3]: inactive | Activity [4]: inactive | MIC [5]: 25 µg/mL (≈ 65.4 µM) | Activity [6]: inactive | GI50 [9]: 5.6 µg/mL (≈ 14.6 µM) | GI50 [10]: 6.8 µg/mL (≈ 17.8 µM)

CC(C)=CCC/C(C)=C/COc1cc(O)c(C(=O)c2ccccc2)c(O)c1
Activity [1]: inactive | Activity [7]: inactive | MIC [2]: 12.5 µg/mL (≈ 34.1 µM) | GI50 [8]: 4.4 µg/mL (≈ 12 µM) | Activity [3]: inactive | MIC [4]: 12.5 µg/mL (≈ 34.1 µM) | Activity [5]: inactive | Activity [6]: inactive | GI50 [9]: 2 µg/mL (≈ 5.46 µM) | GI50 [10]: 4.8 µg/mL (≈ 13.1 µM)
